Results pooled from the literature.
Target: Serine/threonine-protein kinase Nek4 (NEK4, Homo sapiens, UniProt P51957)

With `c1cncc(-c2cccc(Nc3nccc(NC4CCCCC4)n3)c2)c1` the remaining binding was 100% (binding; competition with immobilised ligand; 10 µM).
The remaining binding of `Cc1c[nH]c2nccc(Oc3c(F)cc(Nc4cc(Cl)nc(N)n4)cc3F)c12` is reported as 90% (cell-free assay; competition with immobilised ligand; 0.1 µM).
With `O=C(NCCCN1CCOCC1)c1ccc(Nc2nccc(-c3cc4ccccc4s3)n2)cc1` the remaining binding was 100% (binding; competition with immobilised ligand; 1 µM).
`COc1cnc(Nc2cccc(S(N)(=O)=O)c2)nc1N1CCN(c2ccccc2)C(=O)C1` has a remaining binding of 79% (binding; competition with immobilised ligand; 1 µM).
`O=C(c1ccc(Nc2ncc(Cl)c(-c3ccc(Cl)s3)n2)cc1)N1CCC(N2CCCC2)CC1` gave a remaining binding of 30% (binding; competition with immobilised ligand; 1 µM).
The remaining binding of `Cn1nc(C(F)(F)F)cc1-c1cnc(N2CCc3cc(S(=O)(=O)Nc4c(F)cc(Cl)cc4F)cc(N4CCCC4=O)c32)nc1` is reported as 72% (cell-free assay; competition with immobilised ligand; 1 µM).
`N[C@@H]1CCN(c2nccc(-c3cnn4ncccc34)n2)C1` has a remaining binding of 100% (binding; 1 µM).
The remaining binding of `COc1ncc2cc3ccccc3nc2c1C#N` is reported as 93% (cell-free assay; competition with immobilised ligand; 5 µM).
The remaining binding of `FC(F)(F)c1ccc2c(c1)nc(-c1cccnc1)n2C1CC1` is reported as 100% (cell-free assay; competition with immobilised ligand; 1 µM).
For `FC(F)(F)Oc1cccc(-c2cnc3ccc(-c4ccncc4)nn23)c1`, the remaining binding was 94% (cell-free assay; competition with immobilised ligand; 5 µM).
With `CN(C)c1nccc(-c2cnn3ncccc23)n1` the remaining binding was 98% (binding; 1 µM).
`Cc1cnc(Nc2ccc(C(=O)N3CCC(N4CCCC4)CC3)cc2)nc1-c1cc2ccccc2s1` gave a remaining binding of 59% (binding; competition with immobilised ligand; 1 µM).
For `C[C@@H]1CCN(c2nccc(-c3cnn4ncccc34)n2)C1`, the remaining binding was 83% (binding; 1 µM).
With `CCCCN(CCCC)C(=O)CN1C[C@@H](c2cc(OC)c3c(c2)OCO3)[C@H](C(=O)O)[C@H]1CC(C)(C)CCC` the remaining binding was 93.9% (cell-free assay; competition with immobilised ligand; 1 µM).
For `O=C(NCC1CCOCC1)c1n[nH]cc1NC(=O)c1c(F)cccc1F`, the remaining binding was 78% (binding; competition with immobilised ligand; 1 µM).
With `Nc1ncc2c(n1)-c1c([nH]c3ccc(C#CC4CC4)cc13)CCCC2` the remaining binding was 84% (binding; competition with immobilised ligand; 1 µM).
`F[C@@H]1CCN(c2nccc(-c3cnn4ncccc34)n2)C1` gave a remaining binding of 100% (binding; 1 µM).
`CCC(=O)N[C@H]1CC[C@@H](C(=O)N(C)c2ccc(-c3nc4ccccc4o3)cc2)C1` gave a remaining binding of 99% (cell-free assay; competition with immobilised ligand; 1 µM).
With `COc1ccnn2ncc(-c3ccnc(N(C)C)n3)c12` the remaining binding was 86% (binding; 1 µM).
`CN(c1ccnc(CNc2nc(Nc3ccc4c(c3)CC(=O)N4)ncc2C(F)(F)F)n1)S(C)(=O)=O` has a remaining binding of 84% (cell-free assay; competition with immobilised ligand; 1 µM).
